Bioassay records as filed in PubChem.
The list is not random: actives were taken first. Their share in the collection is about 3.2%.
AF4-AF9 inh = blocks AF4 peptide binding to human AF9; P42568; inhibition, % at 10 µM; AID 651704; AlphaScreen, biotin-AF4 peptide binding to FLAG-AF9; actives 0.47% (n = 350,000);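 active = every replicate reaching a set inhibition limit, whatever the replicate mean, cut at about 25% in these data; inconclusive = mean inhibition reaches that limit but some replicates miss it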;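 note: 0% = plate neutral control median and 100% = total signal loss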
Target sequence (P42568 whole entry, looked up): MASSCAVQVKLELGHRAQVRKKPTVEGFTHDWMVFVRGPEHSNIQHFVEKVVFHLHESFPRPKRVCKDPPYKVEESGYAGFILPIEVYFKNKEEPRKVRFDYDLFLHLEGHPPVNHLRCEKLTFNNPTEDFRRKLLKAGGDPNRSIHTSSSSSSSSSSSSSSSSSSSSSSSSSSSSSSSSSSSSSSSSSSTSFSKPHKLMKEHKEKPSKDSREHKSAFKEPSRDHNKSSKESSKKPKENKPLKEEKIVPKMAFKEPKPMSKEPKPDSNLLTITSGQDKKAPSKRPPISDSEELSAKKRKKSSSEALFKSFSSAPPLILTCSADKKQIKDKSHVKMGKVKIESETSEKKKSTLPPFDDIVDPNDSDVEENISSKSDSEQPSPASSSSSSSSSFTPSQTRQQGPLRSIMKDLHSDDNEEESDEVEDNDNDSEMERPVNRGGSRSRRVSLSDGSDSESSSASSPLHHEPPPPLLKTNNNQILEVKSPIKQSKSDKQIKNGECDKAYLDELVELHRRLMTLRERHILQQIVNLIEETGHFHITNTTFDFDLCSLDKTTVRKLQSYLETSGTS
PfHsp90 yeast 2 = growth inhibition of yeast expressing Plasmodium Hsp90 | S. cerevisiae expressing PfHsp90, BacTiter-Glo ATP, 48 h; yeast lacking PDR1 and PDR3 efflux regulators | inhibition, % at 9.4 µM | actives 0.32% (n = 310,000);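 active = every replicate shows inhibition above about 80%, whatever the replicate mean, limit read from the data; inconclusive = mean inhibition reaches the set limit but some replicate falls short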;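 note: 0% = DMSO neutral controls and 100% = 20 µM radicicol positive controls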
S100A4 inh HTS = S100A4-myosin IIA interaction inhibition; inhibition, % at 10.7 µM; actives 0.14% (n = 360,000); P26447; S100A4/TAMRA-MyoIIA peptide fluorescence polarization;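 active = mean inhibition of at least 70% across replicates, with every replicate also reaching that level; inconclusive = mean inhibition reaches 70% but some replicates fall short; inactive = mean inhibition below 70%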
Target sequence (P26447 whole entry, looked up): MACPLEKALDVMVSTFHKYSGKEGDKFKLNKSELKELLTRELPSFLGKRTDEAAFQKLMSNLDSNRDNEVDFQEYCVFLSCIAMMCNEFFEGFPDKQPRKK
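Test system: S100A4 monomer protein. Medium: HEPES buffer with Ca2+, pH 7.2. Reagent: fluorescent myosin IIA peptide, 5 nM. Compound dosing: single-point compound testing. Timing: 5 min between mix addition and reading. Benchmarks: DMSO neutral and TFP positive wells.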
Ecoli rRNA inh = inhibits bacterial ribosomal RNA function over humanized ribosomes. E. coli WT GFP vs humanized-ribosome RFP mutants, fluorescence, 24 h; active compounds read low; DMSO median 0, no signal -100. GFP signal change (wild-type ribosome), % (no concentration beside the values). actives 1.6% (n = 350,000);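 active = significant combined selectivity score with lowered wild-type GFP, culture density cut under 30%, mutant RFP and density less affected; inactive = any of these conditions unmet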
DENV2 CPE rescue = inhibitors of DENV2 cytopathic effect. actives 1.7% (n = 350,000). DENV2-infected cells, cytopathic effect rescue, plate reader. CPE inhibition, % at 9.99 µM. AID 651640; in the data active = CPE inhibition above about 20%, passing the limit was not always enough; inconclusive = no clear call, values can overlap the other calls; tested in BHK-21 cells;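 note: 0% = median of neutral control wells and 100% = median of positive control wells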
Cneo AK release = causes C. neoformans cell lysis; adenylate kinase release luminescence, 4 h; normalised: neutral wells 0, clomiphene wells 100; lysis activity, % at 15 µM; actives 0.2% (n = 360,000); AID 651654;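 active = mean lysis activity across replicates of at least 80%, whatever share of replicates individually reach that level; inactive = mean lysis activity below 80%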
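Schedule: static 4 h at 37 °C with compound, 1 h detection; system: C. neoformans cells; benchmarks: Clomiphene as positive control; buffer or medium: fresh YPD medium; measure: luminescence rise reflecting yeast cell lysis; measured by: luminescent adenylate kinase detection reagent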
AID977621 = wild-type E. coli growth inhibition versus H69 humanized strain – H69 mutant RFP, wild-type GFP, cherry-pick, dose response; activity change, negative = inhibition at 50 µM; 1,900 tested, under 10 active; fluorescence, 24 h; shares compounds with Ecoli rRNA inh;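 active = Wild-type ribosome reporter drop at least double the humanized mutant ribosome reporter drop, growth loss under a set limit; inconclusive = no clear call, values can overlap the other calls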;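 note: wild-type GFP and H69 mutant RFP strains grown together 50/50 in each well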
AID977628 = growth of wild-type and h24-humanized E. coli strains – h24 mutant RFP vs wild-type GFP, cherry-pick, dose response; AID 977628; activity change, negative = inhibition at 50 µM; 1,900 tested, under 10 active; E. coli WT GFP strain growth, fluorescence, 24 h; shares compounds with Ecoli rRNA inh;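 active = compound lowering the normal-ribosome reporter at least twice as much as the humanized-ribosome reporter, growth loss under a set limit; inconclusive = no clear call, values can overlap the other calls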;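 note: wild-type GFP and h24 humanized RFP strains co-cultured 1 to 1 per well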
* = called active by the depositor; ? = inconclusive; . = no result shown; ! = not active in a repeat.

SMILES	AF4-AF9 inh	PfHsp90 yeast 2	S100A4 inh HTS	Ecoli rRNA inh	DENV2 CPE rescue	Cneo AK release	AID977621	AID977628
CCCNC(=O)C[C@@H]1CC[C@H]2[C@@H](COC[C@H](O)CN2C(=O)c2cccnc2)O1	-4	.	-39	-1	3	0	.	.
CCC(=O)N1CC(=O)N2[C@H](CO)[C@H](c3ccc(C#CCc4ccccc4)cc3)[C@@H]2C1	-2	.	-1	0	7	.	.	.
Cc1noc2ncnc(SCc3ccc(C(F)(F)F)cc3)c12	-3	-39	-5	-21*	7	20	-2.2	?
Cc1cc(C)cc(NC(=O)COC(=O)CC2CCCC2)c1	-5	-38	1	-19*	7	0	-13	-6.4
Cc1ccc(S(=O)(=O)N[C@H]2CC[C@H](CCNC(=O)C3CCCCC3)O[C@H]2CO)cc1	11	.	4	2	0	-1	.	.
O=C(O)c1ccc2c(c1)N(Cc1ccccc1)C(=O)c1ccccc1S2	2	-22	-5	-24*	-1	-1	-9.8	.
Cc1cc(C(=O)COC(=O)c2ccc(O)cc2)c(C)n1CC(F)(F)F	-4	-8	1	-20*	-2	-5	-11	-4.5
O=C(NC(=S)Nc1ccccc1N1CCCC1)c1ccco1	11	-15	-10	8	6	-3	.	.
C[C@H](CO)N1C[C@H](C)[C@H](CN(C)Cc2ccc3c(c2)OCO3)Oc2ccc(NC(=O)CCN3CCOCC3)cc2C1=O	-3	.	-3	4	-3	1	.	.
COc1cccc(C(=O)N2C[C@@H]3[C@H](c4ccccc42)[C@H](CO)N3Cc2ccccc2Cl)c1	3	.	6	-33*	1	0	.	?
CCCCOC(=O)c1ccc(O)cc1	-3	-10	27	0	-9	6	.	.
N#C/C(=N\Nc1ccc([N+](=O)[O-])cc1)C(=N)N1CCOCC1	-1	8	-4	3	7	.	.	.
CN(C)CCCn1c(=O)n(Cc2ccco2)c(=O)c2c3c(sc21)CCCCC3	.	6	-8	-26*	18	.	-20	?
Cc1ccc(-n2c(SCC(N)=O)nnc2-c2cnccn2)cc1	-18	.	-1	-25*	4	0	-2.2	?
O=C(C[C@H]1CC[C@@H](NC(=O)c2ccncc2)[C@H](CO)O1)NCC1CCCCC1	0	.	13	0	9	0	.	.
CCCNC(=O)N(C)C[C@H]1Oc2ncc(-c3ccncc3)cc2C(=O)N([C@@H](C)CO)C[C@H]1C	-5	.	5	5	11	-1	.	.
COc1cccc(-c2ccc([C@@H]3[C@@H](CO)N4C(=O)CN(C(=O)C5CCC5)C[C@@H]34)cc2)c1	-1	.	1	0	6	.	.	.
COCCn1c(SCc2nc3ccccc3s2)nc2ccccc21	-2	5	-8	-19*	0	-6	-11	.
O=C(Nc1ccc(C(=O)N2CCOCC2)cc1)C1CCCC1	-5	-23	13	-4.4*	12	0	3.4	8.3
COc1ccc2c3c(n(C)c2c1)[C@@H](CO)N(C(=O)Nc1ccc(F)cc1)CC31CN(C(=O)NC2CCCC2)C1	-3	.	-2	-5	-2	.	.	.
C[C@@H](NC(=O)C[C@H]1C=C[C@@H](NC(=O)Nc2ccc3c(c2)OCO3)[C@@H](CO)O1)c1ccccc1	0	.	-16	0	5	-16	.	.
COc1ccc(C#Cc2ccc([C@@H]3[C@H](CO)N4CCCCN(C(=O)Nc5cccc(F)c5)C[C@@H]34)cc2)cc1	1	.	9	-49*	-23	14	.	?
COc1cc(NC(=O)CSc2nc(C)cs2)cc(OC)c1	-30	-8	2	-30*	3	3	-16	.
Cc1ccc(C(=O)Nc2cccc3[nH]c(C(F)(F)F)nc23)cc1	0	-3	-17	-24*	-2	-1	-7.3	.
N#Cc1cccc(-c2ccc3c(c2)[C@@H]2[C@@H](CCN2S(=O)(=O)c2cccc(F)c2)[C@H](CO)N3)c1	-3	.	-9	-19*	6	-2	?	.
SMILES	AF4-AF9 inh	PfHsp90 yeast 2	S100A4 inh HTS	Ecoli rRNA inh	DENV2 CPE rescue	Cneo AK release	AID977621	AID977628
CC(=O)N(C)C[C@@H]1Oc2cc(C#Cc3ccccc3)ccc2S(=O)(=O)N([C@H](C)CO)C[C@@H]1C	2	.	-7	-1	8	-2	.	.
Cc1ccc(S(=O)(=O)N(C)C[C@H]2OCCCC[C@@H](C)Oc3ccc(NC(=O)NC(C)C)cc3C(=O)N([C@@H](C)CO)C[C@H]2C)cc1	-2	.	-10	-5	12	-2	.	.
O=C(Oc1ccc(N(C(=O)c2ccncc2)S(=O)(=O)c2ccc(F)cc2)cc1)c1ccncc1	-1	-15	5	-2	2	-1	.	.
O=C(N/N=C/c1ccc(F)cc1)c1cc(-c2ccc3c(c2)OCO3)n[nH]1	1	1	-2	.	6	2	.	.
O=C(Nc1nc(-c2ccc3ccccc3c2)cs1)C1CCN(S(=O)(=O)c2cccs2)CC1	4	-1	-8	-15*	-2	.	-3.7	-1.9
NC(=O)c1ccc(NC(=O)COC(=O)c2cc([N+](=O)[O-])ccc2N2CCOCC2)cc1	2	.	-6	2	3	.	.	.
Cc1cc(C)nc(SCCC(=O)Nc2ccccc2Cl)n1	-2	.	36	-18*	-1	.	.	-15
O=C(Nc1cccc(O)c1)c1cccc(S(=O)(=O)Nc2cccc(O)c2)c1	5	9	0	-16*	15	0	-4.3	-3.2
COc1cccc(NC(=O)COC(=O)Cc2ccc(Cl)cc2)c1	-1	-62	-5	-36*	.	3	-9.5	.
[N-]=[N+]=NCc1ccccc1C[C@]1(C(=O)N2CCOCC2)COC(c2ccc(OCCCO)cc2)=N1	1	.	-26	.	9	50	.	.
COCC#Cc1ccc2c(c1)O[C@H](CN(C)C(=O)c1ccccc1)[C@@H](C)CN([C@H](C)CO)S2(=O)=O	2	.	0	-19*!	5	-2	-7.6	-12
CN(Cc1ccc(F)cc1)Cc1nc(CCc2ccccc2)no1	-2	-23	1	-19*	5	.	.	?
O=C(COC(=O)c1n[nH]c2ccccc12)Nc1cccc(S(=O)(=O)N2CCOCC2)c1	-6	-10	3	-25*	11	.	-18	-13
CC(=O)Nc1ccc(S(=O)(=O)Nc2ccc(C)c([N+](=O)[O-])c2)cc1	2	4	-4	-26*	7	1	.	?
COc1ccc(NC2CCCN(C(=O)c3cccc(N4CCNC4=O)c3)C2)cc1 (stereo not drawn)	2	3	-3	4	-4	6	.	.
